According to ChEMBL document CHEMBL1671627, “Increasing trends in antimicrobial resistance among clinically important anaerobes and Bacteroides fragilis isolates causing nosocomial infections: emerging resistance to carbapenems” (2008):
Values after ≈ are worked out from the molar mass of the structure shown.

Experiments:
Assay type in all cases: functional
Veillonella parvula = assay: Antibacterial activity against Veillonella parvula by CLSI agar dilution method in presence of clavulanate
Procedure, shortened: (§1)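 Agar dilution per CLSI guidelines on nonduplicate anaerobic bloodstream isolates collected at NTUH, January to December 2006. Isolates were spotted by Steers replicator onto supplemented Brucella blood agar and incubated anaerobically for 48 h at 35°C. MIC was the lowest drug concentration that inhibited growth. B. fragilis ATCC 25285, B. thetaiotaomicron ATCC 29741 and E. lentum ATCC 43055 were run as QC in each run.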

Parvimonas micra [1] = assay: Antibacterial activity against beta-lactamase producing Micromonas micros assessed as resistant isolates by CLSI agar dilution method in presence of clavulanate
Procedure, shortened: (§2)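 207 nonduplicate anaerobic blood isolates from patients with bloodstream infections at NTUH, collected January–December 2006. MICs were determined by agar dilution following CLSI guidelines. Inocula were applied with a Steers replicator onto supplemented Brucella blood agar and incubated 48 h at 35°C in an anaerobic chamber. MIC was the lowest concentration inhibiting growth. B. fragilis ATCC 25285, B. thetaiotaomicron ATCC 29741 and E. lentum ATCC 43055 served as controls in each run.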

Fusobacterium mortiferum [2] = assay: Antibacterial activity against Fusobacterium mortiferum assessed as susceptible isolates by CLSI agar dilution method in presence of clavulanate; procedure, shortened: as §1
Clostridium tertium [3] = assay: Antibacterial activity against beta-lactamase producing Clostridium tertium assessed as susceptible isolates by CLSI agar dilution method in presence of clavulanate
Procedure, shortened: (§3)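 CLSI agar dilution MICs for anaerobic blood isolates (nonduplicate) collected from bloodstream-infection patients at a Taiwanese tertiary hospital, January–December 2006. Isolates were spotted by Steers replicator onto supplemented Brucella blood agar and incubated anaerobically for 48 h at 35°C. MIC was the lowest drug concentration inhibiting growth. Each run included B. fragilis ATCC 25285, B. thetaiotaomicron ATCC 29741 and E. lentum ATCC 43055 as quality-control strains.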

Phocaeicola vulgatus = assay: Antibacterial activity against beta-lactamase producing Bacteroides vulgatus assessed as susceptible isolates by CLSI agar dilution method in presence of clavulanate; procedure, shortened: as §3
Bacteroides uniformis = assay: Antibacterial activity against beta-lactamase producing Bacteroides uniformis by CLSI agar dilution method in presence of clavulanate; procedure, shortened: as §1
[4] = tested on: Clostridium paraputrificum; assay: Antibacterial activity against beta-lactamase producing Clostridium paraputrificum assessed as resistant isolates by CLSI agar dilution method in presence of clavulanate; procedure, shortened: as §2
[5] = tested on: Peptostreptococcus anaerobius; assay: Antibacterial activity against beta-lactamase producing Peptostreptococcus anaerobius assessed as susceptible isolates by CLSI agar dilution method in presence of clavulanate; procedure, shortened: as §3
Parvimonas micra [6] = assay: Antibacterial activity against beta-lactamase producing Micromonas micros assessed as susceptible isolates by CLSI agar dilution method in presence of clavulanate; procedure, shortened: as §3
Clostridium septicum = assay: Antibacterial activity against beta-lactamase producing Clostridium septicum assessed as susceptible isolates by CLSI agar dilution method in presence of clavulanate; procedure, shortened: as §3
[7] = tested on: Fusobacterium necrophorum; assay: Antibacterial activity against Fusobacterium necrophorum assessed as susceptible isolates by CLSI agar dilution method in presence of clavulanate; procedure, shortened: as §1
[8] = tested on: Prevotella melaninogenica; assay: Antibacterial activity against Prevotella melaninogenica assessed as susceptible isolates by CLSI agar dilution method in presence of clavulanate; procedure, shortened: as §1
[9] = tested on: Peptoniphilus asaccharolyticus; assay: Antibacterial activity against beta-lactamase producing Peptoniphilus asaccharolyticus assessed as resistant isolates by CLSI agar dilution method in presence of Tazobactam; procedure, shortened: as §2
Bacteroides caccae [10] = assay: Antibacterial activity against beta-lactamase producing Bacteroides caccae assessed as susceptible isolates by CLSI agar dilution method
Finegoldia magna [11] = assay: Antibacterial activity against beta-lactamase producing Finegoldia magna assessed as resistant isolates by CLSI agar dilution method in presence of Tazobactam; procedure, shortened: as §2
[12] = tested on: Prevotella melaninogenica; assay: Antibacterial activity against Prevotella melaninogenica assessed as resistant isolates by CLSI agar dilution method in presence of Tazobactam; procedure, shortened: as §2
Fusobacterium varium = assay: Antibacterial activity against Fusobacterium varium by CLSI agar dilution method in presence of Tazobactam; procedure, shortened: as §1
[13] = tested on: Clostridium paraputrificum; assay: Antibacterial activity against beta-lactamase producing Clostridium paraputrificum assessed as susceptible isolates by CLSI agar dilution method in presence of Tazobactam; procedure, shortened: as §3
[14] = tested on: Fusobacterium necrophorum; assay: Antibacterial activity against Fusobacterium necrophorum by CLSI agar dilution method
Fusobacterium nucleatum [15] = assay: Antibacterial activity against Fusobacterium nucleatum assessed as resistant isolates by CLSI agar dilution method
Fusobacterium mortiferum [16] = assay: Antibacterial activity against Fusobacterium mortiferum assessed as susceptible isolates by CLSI agar dilution method in presence of Tazobactam; procedure, shortened: as §1
[17] = tested on: Fusobacterium necrophorum; assay: Antibacterial activity against Fusobacterium necrophorum assessed as resistant isolates by CLSI agar dilution method
Clostridium tertium [18] = assay: Antibacterial activity against beta-lactamase producing Clostridium tertium by CLSI agar dilution method in presence of Tazobactam; procedure, shortened: as §3
Fusobacterium mortiferum [19] = assay: Antibacterial activity against Fusobacterium mortiferum by CLSI agar dilution method in presence of Tazobactam; procedure, shortened: as §1
Fusobacterium nucleatum [20] = assay: Antibacterial activity against Fusobacterium nucleatum by CLSI agar dilution method in presence of Tazobactam; procedure, shortened: as §1
Prevotella buccae [21] = assay: Antibacterial activity against Prevotella buccae by CLSI agar dilution method; details: Segatella buccae
Prevotella bivia = assay: Antibacterial activity against Prevotella bivia assessed as susceptible isolates by CLSI agar dilution method
Bacteroides fragilis [22] = assay: Antibacterial activity against Bacteroides fragilis assessed as resistant isolates by CLSI agar dilution method
Bacteroides fragilis [23] = assay: Antibacterial activity against Bacteroides fragilis assessed as susceptible isolates by CLSI agar dilution method in presence of Tazobactam; procedure, shortened: as §1
Prevotella buccae [24] = assay: Antibacterial activity against Prevotella buccae by CLSI agar dilution method in presence of Tazobactam; details: Segatella buccae; procedure, shortened: as §1
[25] = tested on: Prevotella melaninogenica; assay: Antibacterial activity against Prevotella melaninogenica by CLSI agar dilution method
Bacteroides caccae [26] = assay: Antibacterial activity against beta-lactamase producing Bacteroides caccae assessed as susceptible isolates by CLSI agar dilution method in presence of Tazobactam; procedure, shortened: as §1
[27] = tested on: Peptoniphilus asaccharolyticus; assay: Antibacterial activity against beta-lactamase producing Peptoniphilus asaccharolyticus by CLSI agar dilution method in presence of Tazobactam; procedure, shortened: as §3
Finegoldia magna [28] = assay: Antibacterial activity against beta-lactamase producing Finegoldia magna assessed as resistant isolates by CLSI agar dilution method
Parvimonas micra [29] = assay: Antibacterial activity against beta-lactamase producing Micromonas micros assessed as resistant isolates by CLSI agar dilution method
[30] = tested on: Fusobacterium necrophorum; assay: Antibacterial activity against Fusobacterium necrophorum assessed as susceptible isolates by CLSI agar dilution method in presence of Tazobactam; procedure, shortened: as §1
Prevotella intermedia = assay: Antibacterial activity against Prevotella intermedia by CLSI agar dilution method in presence of Tazobactam; procedure, shortened: as §1
Fusobacterium nucleatum [31] = assay: Antibacterial activity against Fusobacterium nucleatum assessed as susceptible isolates by CLSI agar dilution method in presence of Tazobactam; procedure, shortened: as §1

Work on `CC1(C)S[C@@H]2[C@H](NC(=O)[C@H](N)c3ccc(O)cc3)C(=O)N2[C@H]1C(=O)O` [AMOXICILLIN] yielded an MIC (Veillonella parvula) of 0.12 µg/mL, an Activity (Parvimonas micra [1]) of 3% and an Activity (Fusobacterium mortiferum [2]) of 89%. It also gave an Activity (Clostridium tertium [3]) of 96%, an Activity (Phocaeicola vulgatus) of 53% and an MIC50 (Bacteroides uniformis) of 8 µg/mL. For the same compound, the MIC90 (Bacteroides uniformis) was 32 µg/mL, the Activity [4] was 4% and the Activity [5] was 94%. For the same compound, the Activity (Parvimonas micra [6]) was 94%, the Activity (Clostridium septicum) was 96% and the Activity [7] was 89%. It also gave an Activity [8] of 81%.

For `CCN1CCN(C(=O)N[C@@H](C(=O)N[C@@H]2C(=O)N3[C@@H]2SC(C)(C)[C@@H]3C(=O)O)c2ccccc2)C(=O)C1=O` [PIPERACILLIN], the Activity [9] was 0%, the Activity (Bacteroides caccae [10]) was 35% and the Activity (Finegoldia magna [11]) was 0%. It also gave an Activity [12] of 0%, an MIC50 (Fusobacterium varium) of 0.5 µg/mL and an MIC90 (Fusobacterium varium) of 2 µg/mL. It also gave an Activity [13] of 100%, an MIC50 [14] of 2 µg/mL (≈ 3.86 µM) and an MIC90 [14] of 8 µg/mL (≈ 15.5 µM). The Activity (Fusobacterium nucleatum [15]) was 10%, the Activity (Fusobacterium mortiferum [16]) was 100% and the Activity [17] was 10%. The MIC50 (Clostridium tertium [18]) was 0.5 µg/mL, the MIC90 (Clostridium tertium [18]) was 2 µg/mL and the MIC50 (Fusobacterium mortiferum [19]) was 0.5 µg/mL. The MIC90 (Fusobacterium mortiferum [19]) was 2 µg/mL, the MIC50 (Fusobacterium nucleatum [20]) was 0.5 µg/mL and the MIC90 (Fusobacterium nucleatum [20]) was 2 µg/mL. It also gave an MIC50 (Prevotella buccae [21]) of 16 µg/mL (≈ 30.9 µM), an MIC90 (Prevotella buccae [21]) of 128 µg/mL (≈ 247 µM) and an Activity (Prevotella bivia) of 71%. For the same compound, the Activity (Bacteroides fragilis [22]) was 35%, the Activity (Bacteroides fragilis [23]) was 95% and the MIC (Prevotella buccae [24]) was 0.03 µg/mL. It also gave an MIC50 (Prevotella buccae [24]) of 0.03 µg/mL, an MIC90 (Prevotella buccae [24]) of 1 µg/mL and an MIC50 [25] of 16 µg/mL (≈ 30.9 µM). For the same compound, the MIC90 [25] was 128 µg/mL (≈ 247 µM), the Activity (Bacteroides caccae [26]) was 96% and the MIC [27] was 0.03 µg/mL. For the same compound, the MIC50 [27] was 0.03 µg/mL, the MIC90 [27] was 2 µg/mL and the Activity (Finegoldia magna [28]) was 3%. The Activity (Parvimonas micra [29]) was 3%, the Activity [30] was 100% and the MIC (Prevotella intermedia) was 0.03 µg/mL. It also gave an MIC50 (Prevotella intermedia) of 0.03 µg/mL, an MIC90 (Prevotella intermedia) of 1 µg/mL and an Activity (Fusobacterium nucleatum [31]) of 100%.
